Results on 18 molecules are retold here after ChEMBL document CHEMBL1154726, “Exploring the effect of 2,3,4-trimethoxy-phenyl moiety as a component of indolephenstatins” (Eur J Med Chem, 2010).

The species named for one experiment is Bos taurus. Briefly: Inhibition of calf brain tubulin polymerization at 20 uM after 20 mins.
Conditions: not given
In short, it runs like this: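 Single-concentration screen of tubulin assembly using calf brain MTP at 1.0 mg/mL in 0.1 M MES, 1 mM EGTA, 1 mM MgCl2, 1 mM β-ME, 1.5 mM GTP, pH 6.7, 4% DMSO, with a no-ligand control. Samples were preincubated 30 min at 20 °C and 10 min on ice, then warmed from 4 °C to 37 °C.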
As to `CN/N=C(/c1ccc2c(ccn2C)c1)c1ccc(OC)c(OC)c1OC`, the inhibition is -0%.
Molecule `CCn1ccc2cc(/C(=N/NC(C)=O)c3ccc(OC)c(OC)c3OC)ccc21` yielded an inhibition of 5%.
`CCn1ccc2cc(/C(=N/OC(C)=O)c3ccc(OC)c(OC)c3OC)ccc21` came in with an inhibition of 29%.
Molecule `COc1ccc(C(=O)c2cc(OC)c(OC)c(OC)c2)cc1O` [PHENSTATIN] gave an inhibition of 97%.
Same read-out and setting: the same measure for `CCn1ccc2cc(/C(=N/N)c3ccc(OC)c(OC)c3OC)ccc21`: 12%; for `CCn1ccc2cc(C(=O)c3ccc(OC)c(OC)c3OC)ccc21`: 47%; for `COc1ccc(/C(=N\NC(C)=O)c2ccc3c(ccn3C)c2)c(OC)c1OC`: 22%.
Regarding `COc1ccc(/C(=N\N)c2ccc3c(ccn3C)c2)c(OC)c1OC`, the inhibition came to 25%.
Molecule `COc1ccc(C(=O)c2ccc(OC)c(OC)c2OC)cc1O` showed an inhibition of 19%.
On the same count and under the same terms, the same measure for `COc1ccc(C(=O)c2ccc3c(ccn3C)c2)c(OC)c1OC`: 98%; for `COc1ccc(C(O)c2ccc3c(ccn3C)c2)c(OC)c1OC` (configuration not stated): 9%; for `CCn1ccc2cc(C(O)c3ccc(OC)c(OC)c3OC)ccc21` (configuration not stated): -0%.

The species named for the next experiment is Bos taurus. Nature of the experiment: Inhibition of calf brain tubulin polymerization at 30 uM after 20 mins.
Conditions: not given
In short, it runs like this:
(§1)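 Single-concentration screen of tubulin assembly using calf brain MTP at 1.0 mg/mL in 0.1 M MES, 1 mM EGTA, 1 mM MgCl2, 1 mM β-ME, 1.5 mM GTP, pH 6.7, 4% DMSO, with a no-ligand control. Samples were preincubated 30 min at 20 °C and 10 min on ice, then warmed from 4 °C to 37 °C. Percent inhibition of the turbidity increase was taken after 20 min.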
In turn, `CCn1ccc2cc(/C(=N\NC)c3ccc(OC)c(OC)c3OC)ccc21` showed an inhibition of 17%.
On the same count and under the same terms, the result for `COc1ccc(/C(=N\O)c2ccc3c(ccn3C)c2)c(OC)c1OC` reads 82%; that for `COc1ccc(/C(=N\OC(C)=O)c2ccc3c(ccn3C)c2)c(OC)c1OC`, 20%; that for `CCn1ccc2cc(/C(=N/O)c3ccc(OC)c(OC)c3OC)ccc21`, 52%.

For the next experiment, the species on record is Bos taurus. Briefly: Inhibition of calf brain tubulin polymerization at 40 uM after 20 mins.
Conditions: not given
In short, it runs like this: as §1
In turn, `COc1cc(C(=O)c2ccc3c(ccn3C)c2)cc(OC)c1OC` registered an inhibition of 98%.

Test system in a further experiment: not listed separately
Nature of the experiment: Inhibition of calf brain tubulin polymerization after 20 mins. More on the design: species or system Bos taurus.
Conditions: not given
In short, it runs like this: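 Microtubule protein was purified from calf brain by two cycles of temperature-dependent assembly/disassembly. Assay mix: 1.0 mg/mL MTP in 0.1 M MES, 1 mM EGTA, 1 mM MgCl2, 1 mM β-ME, 1.5 mM GTP, pH 6.7, 4% DMSO, with a no-ligand control. Samples were preincubated 30 min at 20 °C, chilled 10 min on ice, then assembled by a shift from 4 °C to 37 °C and followed by turbidity. IC50 at 20 min came from exponential fits of TPI% versus concentration, with ≥2 independent experiments on different MTP preparations.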
As for `COc1ccc(/C=C\c2cc(OC)c(OC)c(OC)c2)cc1O` [COMBRETASTATIN A4], the IC50 is 3000 nM.
In turn, `COc1ccc(C(=O)c2cc(OC)c(OC)c(OC)c2)cc1O` [PHENSTATIN] had a 50% inhibitory concentration (IC50) of 2500 nM.
Still for that read-out and setting: the result for `CCn1ccc2cc(C(=O)c3ccc(OC)c(OC)c3OC)ccc21` reads 5600 nM; that for `COc1ccc(/C(=N\O)c2ccc3c(ccn3C)c2)c(OC)c1OC`, 9000 nM.
For the molecule `CCn1ccc2cc(/C(=N/O)c3ccc(OC)c(OC)c3OC)ccc21`, the IC50 is 43100 nM.
The same measure, in the same setting: the same measure for `COc1ccc(C(=O)c2ccc3c(ccn3C)c2)c(OC)c1OC`: 400 nM.
`COc1cc(C(=O)c2ccc3c(ccn3C)c2)cc(OC)c1OC` yielded a half-inhibitory concentration (IC50) of 6900 nM.

Another experiment has as its system HeLa. Briefly: Cytotoxicity against human HeLa cells after 72 hrs by XTT assay. Format: functional, cell-based.
Conditions: not given
Turning to `CN/N=C(/c1ccc2c(ccn2C)c1)c1ccc(OC)c(OC)c1OC`, the IC50 stood at 1000 nM.
On the same count and under the same terms, the result for `CCn1ccc2cc(/C(=N\NC)c3ccc(OC)c(OC)c3OC)ccc21` reads 290 nM; that for `CCn1ccc2cc(C(=O)c3ccc(OC)c(OC)c3OC)ccc21`, 420 nM; that for `COc1ccc(/C(=N\O)c2ccc3c(ccn3C)c2)c(OC)c1OC`, 76 nM.
On the same count and under the same terms, the result for `COc1ccc(/C(=N\OC(C)=O)c2ccc3c(ccn3C)c2)c(OC)c1OC` reads 1000 nM; that for `CCn1ccc2cc(/C(=N/O)c3ccc(OC)c(OC)c3OC)ccc21`, 2000 nM.
On the same count and under the same terms, the result for `COc1ccc(/C(=N\NC(C)=O)c2ccc3c(ccn3C)c2)c(OC)c1OC` reads 1000 nM.
With `COc1ccc(/C(=N\N)c2ccc3c(ccn3C)c2)c(OC)c1OC`, the IC50 turned out to be 2000 nM.
The molecule `COc1ccc(C(=O)c2ccc3c(ccn3C)c2)c(OC)c1OC` returned an IC50 of 17 nM.
Take `COc1ccc(C(O)c2ccc3c(ccn3C)c2)c(OC)c1OC` (configuration not stated): the 50% inhibitory concentration (IC50) came out at 2400 nM.
For `CCn1ccc2cc(C(O)c3ccc(OC)c(OC)c3OC)ccc21` (configuration not stated), the IC50 is below 1000 nM.

Another experiment concerns HL-60. Nature of the experiment: Cytotoxicity against human HL60 cells after 72 hrs by XTT assay. In kind it is functional, cell-based. The settings on record: HL-60, 72 h. In short, it runs like this:
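XTT proliferation assay. Adherent cells were seeded and left 24 h at 37 °C in humidified 5% CO2/95% air to attach. HL-60 cells were seeded at 3 × 10³ cells/well. Cells were exposed to a range of compound concentrations for 72 h under the same atmosphere, then incubated a further 4 h. Formazan was read at 490 nm against a 655 nm reference. IC50 is the concentration giving 50% inhibition of proliferation.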
`CN/N=C(/c1ccc2c(ccn2C)c1)c1ccc(OC)c(OC)c1OC` showed an IC50 of 1000 nM.
The same measure, in the same setting: the result for `COc1ccc(C(=O)c2cc(OC)c(OC)c(OC)c2)cc1O` [PHENSTATIN] reads 30 nM.
In turn, `CCn1ccc2cc(/C(=N/N)c3ccc(OC)c(OC)c3OC)ccc21` displayed a concentration for half-maximal inhibition (IC50) of 2000 nM.
As for `CCn1ccc2cc(C(=O)c3ccc(OC)c(OC)c3OC)ccc21`, half-maximal inhibition (IC50) required 5000 nM.
Still for that read-out and setting: the result for `COc1ccc(/C(=N\OC(C)=O)c2ccc3c(ccn3C)c2)c(OC)c1OC` reads 580 nM.
The same measure, in the same setting: the same measure for `CCn1ccc2cc(/C(=N/O)c3ccc(OC)c(OC)c3OC)ccc21`: 2000 nM.
The same measure, in the same setting: the same measure for `COc1ccc(/C(=N\NC(C)=O)c2ccc3c(ccn3C)c2)c(OC)c1OC`: 2000 nM.
Molecule `COc1ccc(/C(=N\N)c2ccc3c(ccn3C)c2)c(OC)c1OC` yielded a concentration for half-maximal inhibition (IC50) of 2000 nM.
As for `CCn1ccc2cc(C(O)c3ccc(OC)c(OC)c3OC)ccc21` (configuration not stated), the half-inhibitory concentration (IC50) is above 10000 nM.

The test system of another experiment is A549. Briefly: Cytotoxicity against human A549 cells after 72 hrs by XTT assay. The settings on record: A549, 72 h. In kind it is functional, cell-based.
In the case of `CN/N=C(/c1ccc2c(ccn2C)c1)c1ccc(OC)c(OC)c1OC`, the 50% inhibitory concentration (IC50) is above 10000 nM.
Same read-out and setting: the result for `CCn1ccc2cc(/C(=N/N)c3ccc(OC)c(OC)c3OC)ccc21` reads above 10000 nM.
Consider `CCn1ccc2cc(/C(=N\NC)c3ccc(OC)c(OC)c3OC)ccc21`, for which half-maximal inhibition (IC50) required 1900 nM.
The same measure, in the same setting: the same measure for `CCn1ccc2cc(C(=O)c3ccc(OC)c(OC)c3OC)ccc21`: above 10000 nM; for `COc1ccc(/C(=N\O)c2ccc3c(ccn3C)c2)c(OC)c1OC`: 1000 nM.
On to `COc1ccc(/C(=N\OC(C)=O)c2ccc3c(ccn3C)c2)c(OC)c1OC`, for which the half-inhibitory concentration (IC50) is above 10000 nM.
Take `CCn1ccc2cc(/C(=N/O)c3ccc(OC)c(OC)c3OC)ccc21`: the IC50 is above 10000 nM.
For `COc1ccc(/C(=N\NC(C)=O)c2ccc3c(ccn3C)c2)c(OC)c1OC`, the 50% inhibitory concentration (IC50) is above 10000 nM.
On the same count and under the same terms, the result for `COc1ccc(/C(=N\N)c2ccc3c(ccn3C)c2)c(OC)c1OC` reads above 10000 nM.
Same read-out and setting: the same measure for `COc1ccc(C(=O)c2ccc3c(ccn3C)c2)c(OC)c1OC`: 510 nM.
Regarding `COc1ccc(C(O)c2ccc3c(ccn3C)c2)c(OC)c1OC` (configuration not stated), the IC50 is above 10000 nM.
The same measure, in the same setting: the same measure for `CCn1ccc2cc(C(O)c3ccc(OC)c(OC)c3OC)ccc21` (configuration not stated): above 10000 nM.

The test system of a further experiment is HT-29. Briefly: Cytotoxicity against human HT-29 cells after 72 hrs by XTT assay. Format: functional, cell-based. Particulars: HT-29, 72 h.
In turn, `CN/N=C(/c1ccc2c(ccn2C)c1)c1ccc(OC)c(OC)c1OC` returned a half-maximal inhibitory concentration (IC50) of 2000 nM.
On the same count and under the same terms, the result for `CCn1ccc2cc(/C(=N/N)c3ccc(OC)c(OC)c3OC)ccc21` reads above 10000 nM.
The same measure, in the same setting: the same measure for `CCn1ccc2cc(/C(=N\NC)c3ccc(OC)c(OC)c3OC)ccc21`: 1200 nM; for `CCn1ccc2cc(C(=O)c3ccc(OC)c(OC)c3OC)ccc21`: 2000 nM.
Same read-out and setting: the same measure for `COc1ccc(/C(=N\O)c2ccc3c(ccn3C)c2)c(OC)c1OC`: 270 nM.
Molecule `COc1ccc(/C(=N\OC(C)=O)c2ccc3c(ccn3C)c2)c(OC)c1OC` registered a half-inhibitory concentration (IC50) of 1500 nM.
Regarding `CCn1ccc2cc(/C(=N/O)c3ccc(OC)c(OC)c3OC)ccc21`, the midpoint of inhibition, the IC50, lay at 2000 nM.
The same measure, in the same setting: the same measure for `COc1ccc(/C(=N\NC(C)=O)c2ccc3c(ccn3C)c2)c(OC)c1OC`: 2000 nM; for `COc1ccc(/C(=N\N)c2ccc3c(ccn3C)c2)c(OC)c1OC`: 2000 nM.
The same measure, in the same setting: the result for `COc1ccc(C(=O)c2ccc3c(ccn3C)c2)c(OC)c1OC` reads 21 nM.
With `CCn1ccc2cc(C(O)c3ccc(OC)c(OC)c3OC)ccc21` (configuration not stated), the 50% inhibitory concentration (IC50) was above 10000 nM.
